The source made the active and inactive calls. The calls are words filed in the database; no cut-off is given here.
Assays:
[1] = target: T1, Adenosine receptor A3 (Homo sapiens, UniProt P0DMS8); assay: Displacement of [125I]AB-MECA from human A3 adenosine receptor expressed in CHO cell membrane; type: cell membranes
T1 sequence (P0DMS8 whole entry): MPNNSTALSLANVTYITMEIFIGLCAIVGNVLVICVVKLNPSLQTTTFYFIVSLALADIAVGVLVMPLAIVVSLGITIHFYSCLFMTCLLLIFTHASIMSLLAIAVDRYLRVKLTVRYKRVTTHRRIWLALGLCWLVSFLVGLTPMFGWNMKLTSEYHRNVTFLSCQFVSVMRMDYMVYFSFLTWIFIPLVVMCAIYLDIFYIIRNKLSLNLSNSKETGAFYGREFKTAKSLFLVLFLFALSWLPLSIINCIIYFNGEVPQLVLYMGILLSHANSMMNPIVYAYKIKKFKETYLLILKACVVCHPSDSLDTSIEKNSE

[2] = target: T2, Adenosine receptor A2b (Homo sapiens) (UniProt P29275); assay: Antagonist activity at A2B receptor in human Caco2 cells assessed as reversal of NECA-induced cell death at 0.1 to 50 nM after 24 hrs by MTS assay; type: functional, cell-based; settings: Caco-2
T2 sequence (whole entry): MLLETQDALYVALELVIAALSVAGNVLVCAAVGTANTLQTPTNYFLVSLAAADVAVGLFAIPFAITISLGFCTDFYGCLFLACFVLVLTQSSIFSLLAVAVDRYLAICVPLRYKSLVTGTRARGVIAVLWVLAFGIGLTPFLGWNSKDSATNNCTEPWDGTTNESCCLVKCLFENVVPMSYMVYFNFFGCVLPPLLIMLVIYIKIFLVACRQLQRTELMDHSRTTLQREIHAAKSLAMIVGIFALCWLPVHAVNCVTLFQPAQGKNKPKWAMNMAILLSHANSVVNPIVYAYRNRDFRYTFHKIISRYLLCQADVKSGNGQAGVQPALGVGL
How it was run: (§1)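 Caco-2 cells grown in DMEM with 10% FBS, 2 mM L-glutamine and penicillin/streptomycin at 37 °C, 5% CO2, seeded at 5000 cells/well. Next day, antagonist (0.1–50 nM) added, alone or 5 min before 100 nM NECA, for 24 h. Viability read by MTS formazan absorbance at 490 nm. Background subtracted, expressed as % untreated control, duplicate or triplicate, ≥3 experiments.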

[3] = target: T3, Adenosine receptor A2b (Homo sapiens, UniProt P29275); assay: Antagonist activity at human A2B receptor expressed in CHO cells assessed as inhibition of NECA-mediated cAMP accumulation; type: functional, cell-based
T3 sequence (P29275 whole entry): T2 sequence (whole entry)
How it was run: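 hA2B-expressing CHO cells, 48 h after plating, were preincubated 15 min at 37 °C in DMEM with ADA 1 U/mL and Ro20-1724 20 μM. Antagonist (1 nM–10 μM) was added for 15 min at 37 °C, then 100 nM NECA. Reaction stopped with 0.4 N HCl, lysate neutralized with 4 N KOH, and cAMP measured by competitive protein binding.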

[4] = target: T4, Adenosine receptor A1 (Homo sapiens, UniProt P30542); assay: Displacement of [3H]DPCPX from human A1 adenosine receptor expressed in CHO cell membrane; type: cell membranes
T4 sequence (P30542 whole entry): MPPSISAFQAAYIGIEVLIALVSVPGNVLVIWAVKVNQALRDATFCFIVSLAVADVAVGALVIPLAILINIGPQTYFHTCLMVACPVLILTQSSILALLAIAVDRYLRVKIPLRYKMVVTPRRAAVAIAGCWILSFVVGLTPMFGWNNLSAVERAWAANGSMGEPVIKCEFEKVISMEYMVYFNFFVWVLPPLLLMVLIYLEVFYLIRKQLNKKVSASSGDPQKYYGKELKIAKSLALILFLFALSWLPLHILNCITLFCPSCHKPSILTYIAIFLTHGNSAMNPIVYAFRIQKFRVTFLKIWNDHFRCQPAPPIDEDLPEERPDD

[5] = target: Adenosine receptor A2a (Homo sapiens, UniProt P29274); assay: Displacement of [3H]NECA from human A2A adenosine receptor expressed in CHO cell membrane; type: cell membranes
Chain of Adenosine receptor A2a (P29274 whole entry): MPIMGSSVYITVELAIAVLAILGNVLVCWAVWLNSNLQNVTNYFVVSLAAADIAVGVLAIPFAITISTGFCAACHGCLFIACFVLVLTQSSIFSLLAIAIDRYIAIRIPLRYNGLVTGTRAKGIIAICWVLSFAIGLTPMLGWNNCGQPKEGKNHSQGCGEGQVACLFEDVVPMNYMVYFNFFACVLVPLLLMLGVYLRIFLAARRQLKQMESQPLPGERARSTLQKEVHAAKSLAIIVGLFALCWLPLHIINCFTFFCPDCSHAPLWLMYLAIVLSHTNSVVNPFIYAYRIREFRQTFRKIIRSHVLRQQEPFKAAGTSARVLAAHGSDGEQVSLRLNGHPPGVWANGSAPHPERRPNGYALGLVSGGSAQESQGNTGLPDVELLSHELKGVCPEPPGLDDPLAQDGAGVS

[6] = target: T2, Adenosine receptor A2b (Homo sapiens); assay: Induction of A2B receptor-mediated cell viability of human Caco2 cells assessed as cell survival at 0.1 to 50 nM after 24 hrs by MTS assay; type: cell-based; settings: Caco-2; how it was run: as §1

Ki [1] [nM] | IC50 [3] [nM] | Ki [4] [nM] | Ki [5] [nM] | Compound | inhibition [2] | Activity [6]
> 1000 | 7850 | > 10000 | > 10000 | O=c1c(-c2ccco2)nnc2n(-c3ccccc3)c3ccc(Cl)cc3n12 | Active | –
> 1000 | 54.3 | 299 | > 10000 | O=c1c(-c2ccccc2)nnc2n(Cc3ccccc3)c3ccccc3n12 | – | –
> 1000 | 1.4 | 728 | – | Oc1c(-c2ccccc2)nnc2nc3ccccc3n12 | Active | inactive
328 | 2.5 | > 10000 | > 10000 | O=c1c(-c2ccccc2)nnc2n(CCc3ccccc3)c3ccccc3n12 | Active | inactive
702 | 2.11 | > 10000 | 50.6 | O=c1c(-c2ccco2)nnc2n(-c3ccc(Cl)cc3)c3ccccc3n12 | Active | inactive

The remaining lines, values behind:

Compound | Ki [1] [nM] | IC50 [3] [nM] | Ki [4] [nM] | Ki [5] [nM] | inhibition [2] | Activity [6]
O=c1c(-c2ccccc2)nnc2n(-c3ccc(Cl)cc3)c3ccccc3n12 | > 1000 | 2.42 | 1360 | > 10000 | Active | inactive
O=c1c(-c2ccccc2)nnc2n(-c3ccccc3)c3ccc(Cl)cc3n12 | > 1000 | 3.1 | > 10000 | > 10000 | Active | inactive
Cn1c2ccccc2n2c(=O)c(-c3ccco3)nnc12 | > 1000 | 20.4 | 211 | 2610 | – | –
Oc1c(-c2ccco2)nnc2nc3ccccc3n12 | > 1000 | 15.3 | 25 | – | – | –
O=c1c(-c2ccco2)nnc2n(CCc3ccccc3)c3ccccc3n12 | > 1000 | 5.34 | > 10000 | 15.8 | – | –
O=c1c(-c2ccccc2)nnc2n(-c3ccccc3)c3ccccc3n12 | > 1000 | 15 | 83 | > 10000 | – | –
Cn1c2ccccc2n2c(=O)c(-c3ccccc3)nnc12 | > 1000 | 58 | 62 | > 10000 | – | –
O=c1c(-c2ccco2)nnc2n(-c3ccccc3)c3ccccc3n12 | > 1000 | 3200 | > 10000 | 3280 | Active | –
O=c1c(-c2ccco2)nnc2n(Cc3ccccc3)c3ccccc3n12 | > 1000 | 10 | > 10000 | 156 | – | –

From ChEMBL document CHEMBL2029296 (J Med Chem, 2012)
